Test results from ChEMBL document CHEMBL1153051, “Peperomins as anti-inflammatory agents that inhibit the NF-kappaB signaling pathway” (Bioorg Med Chem Lett, 2009).
Activity calls are given as the source filed them. The calls are words filed in the database; no cut-off is given here.

Legend:
[1] = molecular target: T1, Inhibitor of nuclear factor kappa-B kinase subunit beta (Homo sapiens) (UniProt O14920); assay: Inhibition of human FLAG-tagged IKK-beta expressed in HEK293 cells at 50 uM by Western blot analysis in presence of ATP; format: cell-based
T1 sequence (whole entry): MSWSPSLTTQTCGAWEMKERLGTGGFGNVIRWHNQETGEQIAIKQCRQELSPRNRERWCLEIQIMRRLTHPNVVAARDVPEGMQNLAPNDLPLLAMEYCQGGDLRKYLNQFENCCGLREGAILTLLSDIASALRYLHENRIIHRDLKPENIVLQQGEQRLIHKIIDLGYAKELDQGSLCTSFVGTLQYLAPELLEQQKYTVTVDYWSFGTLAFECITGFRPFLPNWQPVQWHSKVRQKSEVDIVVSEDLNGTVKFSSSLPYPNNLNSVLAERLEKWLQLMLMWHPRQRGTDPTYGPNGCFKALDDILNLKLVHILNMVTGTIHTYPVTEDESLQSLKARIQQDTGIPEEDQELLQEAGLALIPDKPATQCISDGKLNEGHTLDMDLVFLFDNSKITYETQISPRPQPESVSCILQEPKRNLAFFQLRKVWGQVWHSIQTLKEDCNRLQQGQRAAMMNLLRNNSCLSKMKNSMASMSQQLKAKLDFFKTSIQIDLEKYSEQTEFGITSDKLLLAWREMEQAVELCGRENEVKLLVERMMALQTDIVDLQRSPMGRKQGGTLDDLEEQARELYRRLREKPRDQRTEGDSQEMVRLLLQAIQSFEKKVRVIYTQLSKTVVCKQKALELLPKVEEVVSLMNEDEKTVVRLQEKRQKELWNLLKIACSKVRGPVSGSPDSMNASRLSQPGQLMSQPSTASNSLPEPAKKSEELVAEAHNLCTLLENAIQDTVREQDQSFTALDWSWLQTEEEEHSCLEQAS
Procedure, shortened: (§1)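 FLAG-IKKβ was transiently overexpressed in HEK293 cells for 24 h, then immunoprecipitated with anti-FLAG antibody. Precipitates were incubated with or without compound before the kinase reaction, and the phosphorylated product was read out by Western blot.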

A549 [2] = assay: Antiinflammatory activity in human A549 cells assessed as reduction of IL1-induced cell surface ICAM1 expression upto 100 uM preincubated for 1 hr before IL1 challenge measured after 6 hrs by Western blot analysis; format: functional, cell-based
Procedure, shortened: (§2)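 A549 cells pretreated 1 h with peperomins at various concentrations, then TNF-α (2.5 ng/mL) or IL-1 (0.25 ng/mL) added for 6 h with compound still present. Whole-cell lysates were Western blotted for ICAM-1, with β-actin as loading control.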

A549 [3] = assay: Antiinflammatory activity in human A549 cells assessed as reduction of IL1-induced increase in cell surface ICAM1 expression upto 100 uM preincubated for 1 hr before IL1 challenge measured after 6 hrs by ELISA; format: functional, cell-based
Procedure, shortened: (§3)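 Cell ELISA of surface ICAM-1 on A549 cells. Cells were pretreated 1 h across a concentration series, then stimulated 6 h with TNF-α (2.5 ng/mL) or IL-1 (0.25 ng/mL) with compound present. Values are means ± SD of triplicate cultures.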

A549 [4] = assay: Antiinflammatory activity in human A549 cells assessed as reduction of TNF-alpha-induced increase in cell surface ICAM1 expression upto 100 uM preincubated for 1 hr before TNFalpha challenge measured after 6 hrs by ELISA; format: functional, cell-based; procedure, shortened: as §3
A549 [5] = assay: Reduction of IL1-induced COX2 expression in human A549 cells at 100 uM preincubated for 1 hr before IL1 challenge measured after 6 hrs by Western blot analysis; format: functional, cell-based
Procedure, shortened: (§4)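 Cox-2 protein was Western blotted in A549 cells, with β-actin as loading control. Cells were pretreated 1 h with compound at various concentrations, then exposed 6 h to TNF-α (2.5 ng/mL) or IL-1 (0.25 ng/mL) in its continued presence.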

A549 [6] = assay: Antiinflammatory activity in human A549 cells assessed as reduction of TNF-alpha-induced cell surface ICAM1 expression upto 100 uM preincubated for 1 hr before TNFalpha challenge measured after 6 hrs by Western blot analysis; format: functional, cell-based; procedure, shortened: as §2
A549 [7] = assay: Antiinflammatory activity in human A549 cells assessed as reduction of IL1-induced increase in cell surface ICAM1 expression preincubated for 1 hr before IL1 challenge measured after 6 hrs by ELISA; format: functional, cell-based; procedure, shortened: as §3
MCF7 [8] = assay: Cytotoxicity against human MCF7 cells upto 100 uM after 6 hrs by MTT assay; format: cell-based; details: mcf7, 6 h
[9] = molecular target: T1, Inhibitor of nuclear factor kappa-B kinase subunit beta (Homo sapiens); assay: Inhibition of human FLAG-tagged IKK-beta expressed in HEK293 cells at 0.1 to 100 uM by Western blot analysis in presence of ATP; format: cell-based; procedure, shortened: as §1
A549 [10] = assay: Antiinflammatory activity in human A549 cells assessed as substantial decrease in TNF-alpha-induced cell surface ICAM1 expression at > 10 uM preincubated for 1 hr before TNFalpha challenge measured after 6 hrs by Western blot analysis; format: functional, cell-based; procedure, shortened: as §2
MCF7 [11] = assay: Antiinflammatory activity in human MCF7 cells assessed as inhibition of IL1-induced cell surface ICAM1 expression upto 100 uM preincubated for 1 hr before IL1 challenge measured after 6 hrs by ELISA; format: functional, cell-based
MCF7 [12] = assay: Antiinflammatory activity in human MCF7 cells assessed as inhibition of TNF-alpha-induced cell surface ICAM1 expression upto 100 uM preincubated for 1 hr before TNFalpha challenge measured after 6 hrs by ELISA; format: functional, cell-based
A549 [13] = assay: Antiinflammatory activity in human A549 cells assessed as complete decrease in TNF-alpha-induced cell surface ICAM1 expression at 100 uM preincubated for 1 hr before TNFalpha challenge measured after 6 hrs by Western blot analysis; format: functional, cell-based; procedure, shortened: as §2
A549 [14] = assay: Antiinflammatory activity in human A549 cells assessed as substantial decrease in IL1-induced cell surface ICAM1 expression at > 10 uM preincubated for 1 hr before IL1 challenge measured after 6 hrs by Western blot analysis; format: functional, cell-based; procedure, shortened: as §2
[15] = molecular target: T2, Inhibitor of nuclear factor kappa-B kinase subunit alpha (Homo sapiens) (UniProt O15111); assay: Inhibition of N-terminal GST-fused human IkappaBalpha (1 to 54) expressed in Escherichia coli BL21
T2 sequence (whole entry): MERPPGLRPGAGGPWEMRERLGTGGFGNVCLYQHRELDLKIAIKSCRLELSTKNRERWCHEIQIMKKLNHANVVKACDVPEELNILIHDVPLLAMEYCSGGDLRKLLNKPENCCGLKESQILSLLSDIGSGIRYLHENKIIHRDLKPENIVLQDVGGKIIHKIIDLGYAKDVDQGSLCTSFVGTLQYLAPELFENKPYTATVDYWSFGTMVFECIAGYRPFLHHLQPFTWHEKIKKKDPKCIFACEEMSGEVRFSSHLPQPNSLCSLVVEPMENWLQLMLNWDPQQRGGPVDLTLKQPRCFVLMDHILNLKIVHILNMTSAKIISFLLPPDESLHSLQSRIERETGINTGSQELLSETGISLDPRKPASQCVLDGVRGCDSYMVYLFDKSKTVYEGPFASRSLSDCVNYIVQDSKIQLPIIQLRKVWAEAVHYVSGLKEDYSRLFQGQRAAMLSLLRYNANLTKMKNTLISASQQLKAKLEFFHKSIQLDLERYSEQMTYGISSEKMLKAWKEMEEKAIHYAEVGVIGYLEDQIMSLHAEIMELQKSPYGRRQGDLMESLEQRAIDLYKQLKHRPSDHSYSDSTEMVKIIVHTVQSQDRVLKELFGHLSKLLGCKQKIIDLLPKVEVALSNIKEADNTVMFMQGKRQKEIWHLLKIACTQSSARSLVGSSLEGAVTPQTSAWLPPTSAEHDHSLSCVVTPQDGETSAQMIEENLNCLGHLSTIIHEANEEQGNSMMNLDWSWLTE
Procedure, shortened: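 IKK complex was immunoprecipitated with anti-IKKα from A549 cells. Cells were pretreated 1 h with compound, then given TNF-α (2.5 ng/mL) for 15 min. Precipitates phosphorylated GST-IκBα(1–54) with or without ATP (10 µM). Phospho-substrate was detected by Western blot with anti-phospho-IκB antibody, with bands quantified relative to IKKα.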

A549 [16] = assay: Antiinflammatory activity in human A549 cells assessed as reduction of TNF-alpha-induced increase in cell surface ICAM1 expression preincubated for 1 hr before TNFalpha challenge measured after 6 hrs by ELISA; format: functional, cell-based; procedure, shortened: as §3
A549 [17] = assay: Reduction of TNF-alpha-induced COX2 expression in human A549 cells at 100 uM preincubated for 1 hr before TNFalpha challenge measured after 6 hrs by Western blot analysis; format: functional, cell-based; procedure, shortened: as §4
A549 [18] = assay: Antiinflammatory activity in human A549 cells assessed as complete decrease in IL1-induced cell surface ICAM1 expression at 100 uM preincubated for 1 hr before IL1 challenge measured after 6 hrs by Western blot analysis; format: functional, cell-based; procedure, shortened: as §2
A549 [19] = assay: Cytotoxicity against human A549 cells upto 100 uM after 6 hrs by MTT assay; format: cell-based; details: a549, 6 h
Procedure, shortened: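 A549 viability by MTT after 6 h exposure to a range of compound concentrations, no cytokine. Viability given as %, means ± SD of triplicate cultures.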

A549 [20] = assay: Inhibition of TNF-alpha-induced IKKalpha expression in human A549 cells at 100 uM preincubated for 1 hr before TNFalpha challenge measured after 5 to 30 mins by Western blot analysis; format: functional, cell-based
A549 [21] = assay: Selectivity for inhibition of TNF-alpha-induced cell surface ICAM1 expression over inhibition of TNF-alpha-induced COX2 expression in human A549 cells; format: functional
A549 [22] = assay: Inhibition of TNF-alpha-induced IKK-beta expression in human A549 cells at 100 uM preincubated for 1 hr before TNFalpha challenge measured after 5 to 30 mins by Western blot analysis; format: functional, cell-based
A549 [23] = assay: Inhibition of IL1-induced IKKalpha expression in human A549 cells at 100 uM preincubated for 1 hr before IL1 challenge measured after 5 to 30 mins by Western blot analysis; format: functional, cell-based
[24] = molecular target: T3, NF-kappa-B inhibitor alpha (Homo sapiens) (UniProt P25963); assay: Inhibition of IL1-stimulated IkappaBalpha degradation in human A549 cells at 0.1 to 100 uM preincubated for 1 hr before IL1 challenge measured after 10 mins by Western blot analysis; format: cell-based
T3 sequence (whole entry): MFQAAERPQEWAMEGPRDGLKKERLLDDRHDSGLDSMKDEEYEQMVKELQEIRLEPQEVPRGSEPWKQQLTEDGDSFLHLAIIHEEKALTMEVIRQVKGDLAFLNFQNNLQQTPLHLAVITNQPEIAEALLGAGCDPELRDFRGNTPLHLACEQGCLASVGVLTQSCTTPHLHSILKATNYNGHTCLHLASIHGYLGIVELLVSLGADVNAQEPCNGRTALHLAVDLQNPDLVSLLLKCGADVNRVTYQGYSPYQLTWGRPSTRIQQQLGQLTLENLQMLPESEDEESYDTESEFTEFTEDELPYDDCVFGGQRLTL

A549 [25] = assay: Selectivity for inhibition of IL1-induced cell surface ICAM1 expression over inhibition of IL1-induced COX2 expression in human A549 cells; format: functional
[26] = molecular target: T3, NF-kappa-B inhibitor alpha (Homo sapiens); assay: Inhibition of TNF-alpha-stimulated IkappaBalpha degradation in human A549 cells at 0.1 to 100 uM preincubated for 1 hr before TNFalpha challenge measured after 15 mins by Western blot analysis
A549 [27] = assay: Inhibition of IL1-induced IKK-beta expression in human A549 cells at 100 uM preincubated for 1 hr before IL1 challenge measured after 5 to 30 mins by Western blot analysis; format: functional, cell-based

inhibition [9]	inhibition [15]	Structure (SMILES)	Activity (A549 [2])	Activity (A549 [3])	Activity (A549 [4])	Activity (A549 [5])	Activity (A549 [6])	Activity (A549 [7])	Activity (MCF7 [8])	Activity (A549 [10])	Activity (MCF7 [12])	Activity (A549 [13])	Activity (A549 [14])	Activity (A549 [16])	Activity (A549 [17])	Activity (A549 [18])	Activity (A549 [19])	further results
		CCCCC/C=C/C=C1/C(=O)C=C[C@@H]1C/C=C\CCCC(=O)O																inhibition [1]: Active
		COc1cc(C(c2cc(OC)c3c(c2)OCO3)[C@@H]2COC(=O)[C@H]2C)cc2c1OCO2	inactive	inactive	inactive	inactive	inactive											
		COc1cc([C@@H](c2cc(OC)c3c(c2)OCO3)[C@@H]2COC(=O)[C@H]2C)cc(OC)c1OC	inactive	inactive	inactive	inactive	inactive											
inactive	Active	C=C1C(=O)OC[C@H]1[C@@H](c1cc(OC)c(OC)c(OC)c1)c1cc(OC)c2c(c1)OCO2 [2,6-DIDEHYDROPEPEROMIN B]						Dose-dependent effect	Non-toxic	Active	Active	Active	Active	Dose-dependent effect	Active	Active	Toxic	inhibition (MCF7 [11]): Active
inactive	Active	C=C1C(=O)OC[C@H]1C(c1cc(OC)c2c(c1)OCO2)c1cc(OC)c2c(c1)OCO2 [PEPEROMIN E]						Dose-dependent effect	Non-toxic	Active	Active	Active	Active	Dose-dependent effect	Active	Active	Toxic	Activity (MCF7 [11]): Active; inhibition (A549 [20]): inactive; fold change (FC) (A549 [21]): 10; Activity (A549 [22]): inactive; inhibition (A549 [23]): inactive; inhibition [24]: Active; fold change (FC) (A549 [25]): 10; inhibition [26]: Active; inhibition (A549 [27]): inactive
